FN deposit inh – fibronectin deposition inhibition | AH1F fibroblasts, Alexa488-fibronectin deposition fluorescence, overnight | inhibition, % at 12.6 µM | 350,000 tested, 0.086% active | AID 743247;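 active = mean inhibition across replicates of 30% or more, regardless of how many single replicates reach that level; inconclusive = mean under 30% yet at least half of replicates reach 30%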
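Material – AH1F fibroblast monolayer, labelled fibronectin deposition · Reagent – labelled fibronectin 24 nM · Timing – 1 h adhesion, overnight exposure · Measured by – fluorescence at 485 nm excitation, 525 nm emission · Read-out – inhibition of fibronectin deposition signal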
ERAP1 inh – inhibitors of human ERAP1 aminopeptidase; recombinant ERAP1, Leu-AMC fluorescence, 60 min; inhibition, % at 10.7 µM; 340,000 tested, 0.15% active; AID 652197;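 active = mean replicate inhibition of at least 30%, or all replicates individually reaching that 30% level; inactive = mean below 30% and not every replicate reaching it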
FGF22 binding – FGF22 (human) thermal shift binding | Q9HCT0 | 340,000 tested, 1.5% active | activity (Tm shift, normalised), % at 9.99 µM | recombinant FGF22 thermal shift, SYPRO orange fluorescence; percent of sucrose octasulfate shift, DMSO zero | AID 651658;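 active = mean Tm shift, scaled 0 neutral to 100 positive control, at about 1.3% or above, every replicate too, limit read from the data; inconclusive = no clear call, values can overlap the other calls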
Target sequence (Q9HCT0 whole entry, looked up): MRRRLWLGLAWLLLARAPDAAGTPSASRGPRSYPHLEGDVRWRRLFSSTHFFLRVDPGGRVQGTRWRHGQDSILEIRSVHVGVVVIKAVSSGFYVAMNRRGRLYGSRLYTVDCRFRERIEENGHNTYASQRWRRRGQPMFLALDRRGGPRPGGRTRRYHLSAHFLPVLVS
PGC1a acetyl inh – PGC1a acetylation modulation, inhibitor mode; inhibition, % at 15.6 µM; AID 651687; U2OS PGC1a acetylation, AlphaScreen anti-acetyl-lysine; with virally co-expressed GCN5 acetyltransferase; 350,000 tested, 0.17% active;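 active = every replicate shows inhibition of at least 40%; inconclusive = mean inhibition at least 40% but some replicate below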
SIRT5 block – blocks human SIRT5 desuccinylation of peptide. Q9NXA8. Purified SirT5, succinyl-peptide AMC, trypsin-coupled fluorescence. inhibition, % at 15 µM. 330,000 tested, 1.1% active. AID 652115; in the data active = inhibition above about 15%; inconclusive = no clear call, values can overlap the other calls
Target sequence (Q9NXA8 whole entry, looked up): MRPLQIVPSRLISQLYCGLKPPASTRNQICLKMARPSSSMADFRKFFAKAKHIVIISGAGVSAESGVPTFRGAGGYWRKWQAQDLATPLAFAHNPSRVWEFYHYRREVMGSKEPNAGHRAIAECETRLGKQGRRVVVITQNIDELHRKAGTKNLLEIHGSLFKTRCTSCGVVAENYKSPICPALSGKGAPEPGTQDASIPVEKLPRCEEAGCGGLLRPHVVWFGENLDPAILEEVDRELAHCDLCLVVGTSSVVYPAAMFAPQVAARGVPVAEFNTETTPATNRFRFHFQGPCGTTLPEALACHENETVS
Of the large screens only hits and unclear results are named; the others gave an inactive call; ! = repeats disagree. Sampled rows, rich in hits. Any-hit rate of the full collection: about 2.2%.

Cc1ccc(S(=O)(=O)/N=C2/C=C(Sc3ncn[nH]3)C(=O)c3ccccc32)cc1	PGC1a acetyl inh 77.2 (no result: FN deposit inh, ERAP1 inh, FGF22 binding, SIRT5 block)
COc1ccc(CN(C)C[C@@H]2Oc3ccc(NC(=O)NC4CCCCC4)cc3CC(=O)N([C@H](C)CO)C[C@@H]2C)cc1	SIRT5 block 15.2 (no result: FN deposit inh)
Cc1cccc(-c2ccc([C@@H]3[C@@H](CO)N4CCCCN(S(=O)(=O)c5ccccc5F)C[C@H]34)cc2)c1	SIRT5 block 21
COc1cc2c(cc1OC)C[N+](C)(C)CC2	ERAP1 inh 65 (no result: FN deposit inh, SIRT5 block)
O=C(C[C@H]1C[C@@H]2c3cc(NC(=O)Nc4ccccc4F)ccc3O[C@@H]2[C@H](CO)O1)NCc1ccncc1	none
CN(C)S(=O)(=O)c1cccc(C(=O)OCC(=O)NCc2ccc3c(c2)OCO3)c1	FGF22 binding 42.9
CC1=Nc2ccccc2N=C(NC(=O)CN2CCN(c3ccccc3)CC2)C1c1ccccc1 (stereo not given)	PGC1a acetyl inh 86.1
O=C(O)C(c1ccccc1)N1C(=O)/C(=C\c2ccc(-c3ccccc3Cl)o2)SC1=S (stereo not given)	SIRT5 block 33 (no result: PGC1a acetyl inh)
C[C@H](CO)N1C[C@H](C)[C@H](CN(C)C)Oc2ncc(-c3ccc(C(=O)N(C)C)cc3)cc2C1=O	none
O=C(C[C@H]1C[C@H]2c3cc(NS(=O)(=O)c4ccc(F)cc4)ccc3O[C@H]2[C@@H](CO)O1)NCc1ccc(-c2ccccc2)cc1	none (no result: FGF22 binding)
O=C(CCC1CCCN(C(=O)c2cc(C3CC3)[nH]n2)C1)N1CCN(c2ccccn2)CC1 (stereo not given)	PGC1a acetyl inh 97.8
COc1ccc(C(=O)CSc2ccccc2C(=O)O)cc1	FGF22 binding 44.1
CCCN1C[C@H](C)[C@@H](OC)CN(C)C(=O)c2ccc(NC(=O)C3CCC3)cc2OC[C@@H]1C	none
Fc1ccc(-c2nc3ccc(Br)cn3c2Cc2ccccc2C(F)(F)F)cc1	none
CCC(=O)Nc1ccc2c(c1)C(=O)N(C)C[C@@H](OC)[C@H](C)CN(CC1CCCCC1)[C@@H](C)CO2	SIRT5 block 22
Cc1ccc(S(=O)(=O)N/N=C2/CCCCC2C2CCCCC2)cc1[N+](=O)[O-] (stereo not given)	none (no result: ERAP1 inh, FGF22 binding, PGC1a acetyl inh, SIRT5 block)
Cc1ccc(N(C(=O)c2csnn2)C(C(=O)NC2CCCCC2)c2ccco2)cc1 (stereo not given)	SIRT5 block 79 (no result: PGC1a acetyl inh)
Cc1nc2c(C#N)cnn2c2c1CCNN2C	none (no result: FN deposit inh)
Cc1cccc(NC(=O)Nc2ccc3c(c2)C(=O)N(C)[C@H]2CC[C@@H](CC(=O)O)O[C@@H]2CO3)c1	none
O=C(N/N=C\c1ccccn1)c1ccccc1O	FGF22 binding 44
C[C@@H]1CN([C@@H](C)CO)C(=O)c2cccc(NC(=O)Nc3ccc(C(F)(F)F)cc3)c2O[C@H]1CN(C)C(=O)Nc1cccc2ccccc12	none
COc1ccc(CC(=O)OC(C)CN2CCCCC2)cc1 (stereo not given)	FGF22 binding 43.4
CCC1=NN2C(=N)/C(=C\c3cccn3-c3ccc(Cl)cc3)C(=O)N=C2S1	FGF22 binding 47.3 (no result: PGC1a acetyl inh)
C[C@H](CO)N1C[C@H](C)[C@@H](CN(C)Cc2ccc(-c3ccccc3)cc2)Oc2ncc(C#C[C@@H](C)O)cc2C1=O	SIRT5 block 17.5!
C[C@@H](NC(=O)C[C@H]1C=C[C@@H](NC(=O)Nc2ccc3c(c2)OCO3)[C@H](CO)O1)c1ccccc1	none
COc1ccc(NC(=O)Nc2ccc3c(c2)CC(=O)N([C@@H](C)CO)C[C@@H](C)[C@H](CN(C)Cc2ccc(Oc4ccccc4)cc2)O3)cc1	none (no result: FN deposit inh)
O=[N+]([O-])c1ccc(Nc2nc(NC3CCCCC3)nc(N3CCCC3)n2)cc1	FGF22 binding 44 (no result: PGC1a acetyl inh)
Cc1ccc(S(=O)(=O)N(C)C[C@H]2Oc3ccc(NS(=O)(=O)c4ccccc4)cc3C(=O)N([C@H](C)CO)C[C@@H]2C)cc1	none (no result: FN deposit inh)
COCCNC(=O)C(c1ccc(F)cc1)N(Cc1ccco1)C(=O)CCC(=O)Nc1ccccn1 (stereo not given)	none (no result: PGC1a acetyl inh)
COc1cc(C)c(/C=C(\C#N)C(=O)Nc2cccc(C)c2)cc1C(C)C	FGF22 binding 43.7 (no result: PGC1a acetyl inh)
O=C(Nc1ccccc1F)N[C@H]1CC[C@H](CCNS(=O)(=O)c2ccccc2)O[C@H]1CO	none (no result: FN deposit inh)
COc1ccccc1NS(=O)(=O)c1cc(NC(=O)c2sc3cc(Cl)ccc3c2Cl)ccc1C	FGF22 binding 43.7 (no result: PGC1a acetyl inh)
NC(=S)N=Nc1c(O)n(CCCl)c2ccccc12	SIRT5 block 18.8
C[C@H](CO)N1C[C@H](C)[C@H](CN(C)Cc2ccncc2)Oc2ccc(N(C)C)cc2CC1=O	none (no result: FGF22 binding)
COCC(C)n1c(C)cc(C(=O)COC(=O)/C=C/c2cccc(F)c2)c1C (stereo not given)	FGF22 binding 43 (no result: PGC1a acetyl inh)
CC(C)CC(NC(=O)CC12CC3CC(CC(C3)C1)C2)C(=O)NC1=NCCS1 (stereo not given)	FGF22 binding 42.9 (no result: PGC1a acetyl inh)
Cc1noc(C)c1S(=O)(=O)Nc1ccc2c(c1)CC(=O)N([C@H](C)CO)C[C@H](C)[C@@H](CN(C)S(=O)(=O)c1cccs1)O2	none
CNC[C@@H]1Oc2cc(C#CCOC)ccc2S(=O)(=O)N([C@H](C)CO)C[C@H]1C	none (no result: FN deposit inh, ERAP1 inh, FGF22 binding, SIRT5 block)
CC(C)NC(=O)Nc1cccc2c1O[C@H](CN(C)Cc1ccc3c(c1)OCO3)[C@@H](C)CN([C@@H](C)CO)C2=O	none (no result: PGC1a acetyl inh)
C=CC[C@@H](CC(=O)N[C@H](CO)Cc1ccccc1)C(=O)N[C@@H](C)COC(=O)[C@@H](CC=C)Cc1ccc(F)cc1	none (no result: PGC1a acetyl inh, SIRT5 block)
CCN(CC)C(=O)N1CCN(S(=O)(=O)c2ccccc2)CC1	FGF22 binding 43 (no result: PGC1a acetyl inh)
CC(=O)NS(=O)(=O)c1ccc(N=NN2CCCCC2)cc1	none
C[C@H]1CN([C@@H](C)CO)C(=O)c2cc(C#Cc3ccccc3F)cnc2O[C@@H]1CN(C)C	none (no result: FN deposit inh)
CCC(=O)N(C)C[C@@H]1Oc2cc(C3=CCCC3)ccc2S(=O)(=O)N([C@@H](C)CO)C[C@@H]1C	none (no result: FN deposit inh)
CCOc1ccccc1NC(=O)CCS(=O)(=O)c1ccc(OC)cc1	FGF22 binding 43.9 (no result: PGC1a acetyl inh)
O=C(C1CCCC1)N1CCCCN2[C@H](CO)[C@@H](c3ccc(C#CC4(O)CCCC4)cc3)[C@H]2C1	none (no result: FN deposit inh)
COc1ccc(NC(=O)N[C@@H]2CC[C@@H](CCNC(=O)CCN3CCCCC3)O[C@@H]2CO)cc1	none
CN1c2ccc(-c3ccc(F)cc3)cc2[C@H]2[C@H](CCN2C(=O)c2ccncc2)[C@H]1CO	none (no result: ERAP1 inh)
Cc1cc(C)n(C(=O)CCCn2cc([N+](=O)[O-])cn2)n1	FGF22 binding 43 (no result: FN deposit inh, PGC1a acetyl inh)
O=C(O)/C=C/c1cnc[nH]1	PGC1a acetyl inh 106
Cc1nn(-c2ccccc2)c(C)c1/C=N/n1c(-c2ccc(Cl)cc2)n[nH]c1=S	SIRT5 block 17 (no result: PGC1a acetyl inh)
C[C@@H]1CCCCO[C@@H](CN(C)C(=O)c2ccncc2)[C@@H](C)CN([C@H](C)CO)C(=O)c2cc(NC(=O)CCCCCC(=O)Nc3ccccc3N)ccc2O1	PGC1a acetyl inh 99
